# Source: ChEMBL document CHEMBL1144398, “Structure-based design, parallel synthesis, structure-activity relationship, and molecular modeling studies of thiocarbamates, new potent non-nucleoside HIV-1 reverse transcriptase inhibitor isosteres of phenethylthiazolylthiourea derivatives” (J Med Chem, 2005)
# pEC50: −log10 of the molar value.
# Experiments:
# MT4 [1] = assay: Effective concentration require to protect MT-4 cells from human immunodeficiency virus type 1 induced cytopathogenicity was determined by MTT method; type: functional, cell-based
# How it was run: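 MT-4 cells infected with HIV-1, with test compounds added. Protection from virus-induced cytopathogenicity was read by MTT. EC50 is the concentration giving 50% protection. Values are means of three separate experiments, with variation among triplicates under 10%. Trovirdine served as the reference.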
# MT4 [2] = assay: Cytotoxic concentration required to reduce the viability of mock infected MT-4 cells determined by MTT method; type: functional; details: Homo sapiens
# How it was run: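 Viability of mock-infected MT-4 cells, assayed in parallel with the antiviral test, read by MTT. CC50 is the concentration that lowers viability by 50%. Values are means of three separate experiments, with variation among triplicates under 10%. The highest concentration tested was 100 µM.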
# MT4 [3] = assay: Ratio of CC50 to that of EC50 determined in MT-4 cells; type: functional
# How it was run: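 Selectivity index, calculated as CC50/EC50. CC50 came from MTT viability of mock-infected MT-4 cells and EC50 from MTT-read protection of HIV-1-infected MT-4 cells from cytopathogenicity, with both run in parallel. Values are means of three experiments.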
smiles,measurement,setting,value
O=C1c2ccccc2C(=O)N1CCOC(=S)Nc1ccccc1Cl,pEC50,MT4 [1],4.77
same,CC50,MT4 [2],> 100 µM
same,SI,MT4 [3],>5.9
COc1ccc(NC(=S)OCCN2C(=O)c3ccccc3C2=O)cc1,pEC50,MT4 [1],7.52
same,CC50,MT4 [2],> 100 µM
same,SI,MT4 [3],>3333
CC(=O)c1ccc(NC(=S)OCCN2C(=O)c3ccccc3C2=O)cc1,pEC50,MT4 [1],6.85
same,CC50,MT4 [2],> 100 µM
same,SI,MT4 [3],>714
N#Cc1ccc(/N=C(/S)OCCNC(=O)c2ccccc2C(=O)O)cc1,pEC50,MT4 [1],7.00
same,CC50,MT4 [2],> 100 µM
same,SI,MT4 [3],>1000
CSc1cccc(NC(=S)OCCNC(=O)c2ccccc2C(=O)O)c1,pEC50,MT4 [1],4.96
same,CC50,MT4 [2],> 100 µM
same,SI,MT4 [3],>9.1
CSc1cccc(NC(=S)OCCN2C(=O)c3ccccc3C2=O)c1,pEC50,MT4 [1],5.15
same,CC50,MT4 [2],> 100 µM
same,SI,MT4 [3],>14.3
COc1cccc(NC(=S)OCCN2C(=O)c3ccccc3C2=O)c1,pEC50,MT4 [1],5.40
same,CC50,MT4 [2],> 100 µM
same,SI,MT4 [3],>25
CCOc1ccc(NC(=S)OCCNC(=O)c2ccccc2C(=O)O)cc1,pEC50,MT4 [1],5.70
same,CC50,MT4 [2],> 100 µM
same,SI,MT4 [3],50
O=C1c2ccccc2C(=O)N1CCCOC(=S)Nc1ccccc1,pEC50,MT4 [1],< 4.00
same,CC50,MT4 [2],> 100 µM
COC(=O)c1cccc(NC(=S)OCCN2C(=O)c3ccccc3C2=O)c1,pEC50,MT4 [1],4.68
same,CC50,MT4 [2],> 100 µM
same,SI,MT4 [3],>4.8
O=C1c2ccccc2C(=O)N1CCOC(=S)Nc1cccc2ccccc12,pEC50,MT4 [1],5.19
same,CC50,MT4 [2],> 100 µM
same,SI,MT4 [3],>15.4
Cc1ccc(NC(=S)OCCNC(=O)c2ccccc2C(=O)O)cc1,pEC50,MT4 [1],6.40
same,CC50,MT4 [2],> 100 µM
same,SI,MT4 [3],>250
CCN(CC)c1ccc(NC(=S)OCCN2C(=O)c3ccccc3C2=O)cc1,pEC50,MT4 [1],5.85
same,CC50,MT4 [2],> 100 µM
same,SI,MT4 [3],>71
O=C(O)c1ccccc1C(=O)NCCO/C(S)=N\c1cccc(Cl)c1,pEC50,MT4 [1],5.52
same,CC50,MT4 [2],> 100 µM
same,SI,MT4 [3],>33.3
CCc1ccc(NC(=S)OCCNC(=O)c2ccccc2C(=O)O)cc1,pEC50,MT4 [1],6.52
same,CC50,MT4 [2],> 100 µM
same,SI,MT4 [3],>333
O=C1c2ccccc2C(=O)N1CCOC(=S)Nc1cccc(C(F)(F)F)c1,pEC50,MT4 [1],4.89
same,CC50,MT4 [2],> 100 µM
same,SI,MT4 [3],>7.7
CN(C)c1ccc(NC(=S)OCCN2C(=O)c3ccccc3C2=O)cc1,pEC50,MT4 [1],6.22
same,CC50,MT4 [2],> 100 µM
same,SI,MT4 [3],>167
O=C(O)c1ccccc1C(=O)NCCO/C(S)=N\c1ccc(Cl)cc1,pEC50,MT4 [1],7.00
same,CC50,MT4 [2],> 100 µM
same,SI,MT4 [3],>1000
Cc1ccccc1/N=C(/S)OCCNC(=O)c1ccccc1C(=O)O,pEC50,MT4 [1],4.57
same,CC50,MT4 [2],> 100 µM
same,SI,MT4 [3],>3.7
CC(C)c1ccc(NC(=S)OCCNC(=O)c2ccccc2C(=O)O)cc1,pEC50,MT4 [1],5.43
same,CC50,MT4 [2],> 100 µM
same,SI,MT4 [3],>27
Cc1cccc(NC(=S)OCCN2C(=O)c3ccccc3C2=O)c1,pEC50,MT4 [1],5.82
same,CC50,MT4 [2],> 100 µM
same,SI,MT4 [3],>66.7
O=C1c2ccccc2C(=O)N1COC(=S)Nc1ccc([N+](=O)[O-])cc1,pEC50,MT4 [1],< 4.64
same,CC50,MT4 [2],23 µM
O=C(O)c1ccccc1C(=O)NCCO/C(S)=N\c1ccccc1,pEC50,MT4 [1],5.52
same,CC50,MT4 [2],> 100 µM
same,SI,MT4 [3],>33.3
O=C(O)c1ccccc1C(=O)NCCO/C(S)=N\c1ccc(Br)cc1,pEC50,MT4 [1],7.00
same,CC50,MT4 [2],> 100 µM
same,SI,MT4 [3],>1000
O=C(O)c1ccccc1C(=O)NCCO/C(S)=N\c1ccc(F)cc1,pEC50,MT4 [1],6.60
same,CC50,MT4 [2],> 100 µM
same,SI,MT4 [3],>400
O=C1C2C3C=CC(C3)C2C(=O)N1CCOC(=S)Nc1ccc([N+](=O)[O-])cc1 (configuration not stated),pEC50,MT4 [1],< 4.00
same,CC50,MT4 [2],> 100 µM
COC(=O)c1ccccc1/N=C(/S)OCCN1C(=O)c2ccccc2C1=O,pEC50,MT4 [1],< 4.35
same,CC50,MT4 [2],45 µM
O=C(O)c1ccccc1C(=O)NCCO/C(S)=N\c1ccccc1F,pEC50,MT4 [1],6.30
same,CC50,MT4 [2],> 100 µM
same,SI,MT4 [3],>200
Cc1cccc(NC(=S)OCCNC(=O)c2ccccc2C(=O)O)c1,pEC50,MT4 [1],5.30
same,CC50,MT4 [2],> 100 µM
same,SI,MT4 [3],>20
O=C(O)c1ccccc1C(=O)NCCO/C(S)=N\c1ccc([N+](=O)[O-])cc1,pEC50,MT4 [1],6.52
same,CC50,MT4 [2],> 100 µM
same,SI,MT4 [3],>333
COc1ccccc1/N=C(/S)OCCNC(=O)c1ccccc1C(=O)O,pEC50,MT4 [1],4.19
same,CC50,MT4 [2],> 100 µM
same,SI,MT4 [3],>1.5
O=C1c2ccccc2C(=O)N1CCOC(=S)NC1CCCCC1,pEC50,MT4 [1],6.52
same,CC50,MT4 [2],> 100 µM
same,SI,MT4 [3],>333
COc1cccc(NC(=S)OCCNC(=O)c2ccccc2C(=O)O)c1,pEC50,MT4 [1],5.59
same,CC50,MT4 [2],> 100 µM
same,SI,MT4 [3],>38.5
CCOC(=O)c1ccc(NC(=S)OCCN2C(=O)c3ccccc3C2=O)cc1,pEC50,MT4 [1],4.64
same,CC50,MT4 [2],> 100 µM
same,SI,MT4 [3],>4.3
O=C1c2ccccc2C(=O)N1CCOC(=S)Oc1ccc(Cl)cc1,pEC50,MT4 [1],< 4.00
same,CC50,MT4 [2],> 100 µM
CC(C)c1ccc(NC(=S)OCCN2C(=O)c3ccccc3C2=O)cc1,pEC50,MT4 [1],7.40
same,CC50,MT4 [2],94 µM
same,SI,MT4 [3],2350
O=C(O)c1ccccc1C(=O)NCCO/C(S)=N\c1ccccc1[N+](=O)[O-],pEC50,MT4 [1],< 4.00
same,CC50,MT4 [2],> 100 µM
Cc1ccccc1/N=C(/S)OCCN1C(=O)c2ccccc2C1=O,pEC50,MT4 [1],5.43
same,CC50,MT4 [2],> 100 µM
same,SI,MT4 [3],>27
COc1ccccc1/N=C(/S)OCCN1C(=O)c2ccccc2C1=O,pEC50,MT4 [1],5.25
same,CC50,MT4 [2],> 100 µM
same,SI,MT4 [3],>17.9
O=C1c2ccccc2C(=O)N1CCOC(=S)Nc1ccccc1Br,pEC50,MT4 [1],4.85
same,CC50,MT4 [2],> 100 µM
same,SI,MT4 [3],>7.1
O=C1c2ccccc2C(=O)N1CCO/C(S)=N\c1ccccc1F,pEC50,MT4 [1],5.52
same,CC50,MT4 [2],> 100 µM
same,SI,MT4 [3],>33
Cc1ccc(OC(=S)OCCN2C(=O)c3ccccc3C2=O)cc1,pEC50,MT4 [1],< 4.00
same,CC50,MT4 [2],> 100 µM
O=C1c2ccccc2C(=O)N1CCOC(=S)Nc1cccc(Cl)c1,pEC50,MT4 [1],5.70
same,CC50,MT4 [2],> 100 µM
same,SI,MT4 [3],>50
CCOc1ccc(NC(=S)OCCN2C(=O)c3ccccc3C2=O)cc1,pEC50,MT4 [1],5.15
same,CC50,MT4 [2],> 100 µM
same,SI,MT4 [3],>14.3
O=C1c2ccccc2C(=O)N1CCO/C(S)=N\c1ccccc1C(F)(F)F,pEC50,MT4 [1],4.19
same,CC50,MT4 [2],> 100 µM
same,SI,MT4 [3],>1.5
O=C1c2ccccc2C(=O)N1CCO/C(S)=N\c1ccccc1[N+](=O)[O-],pEC50,MT4 [1],< 4.00
same,CC50,MT4 [2],> 100 µM
O=C1c2ccccc2C(=O)N1CCOC(=S)Nc1cccc([N+](=O)[O-])c1,pEC50,MT4 [1],6.22
same,CC50,MT4 [2],> 100 µM
same,SI,MT4 [3],>167
O=C1c2ccccc2C(=O)N1CCOC(=S)Nc1ccc(C(F)(F)F)cc1,pEC50,MT4 [1],7.40
same,CC50,MT4 [2],> 100 µM
same,SI,MT4 [3],>2500
CC(C)c1ccccc1/N=C(/S)OCCN1C(=O)c2ccccc2C1=O,pEC50,MT4 [1],4.37
same,CC50,MT4 [2],> 100 µM
same,SI,MT4 [3],>2.3
CC(=O)c1cccc(NC(=S)OCCN2C(=O)c3ccccc3C2=O)c1,pEC50,MT4 [1],5.37
same,CC50,MT4 [2],> 100 µM
same,SI,MT4 [3],>23
COC(=O)c1ccccc1/N=C(/S)OCCNC(=O)c1ccccc1C(=O)O,pEC50,MT4 [1],< 4.00
same,CC50,MT4 [2],> 100 µM
COC(=O)c1cccc(NC(=S)OCCNC(=O)c2ccccc2C(=O)O)c1,pEC50,MT4 [1],< 4.00
same,CC50,MT4 [2],> 100 µM
CCc1ccc(NC(=S)OCCN2C(=O)c3ccccc3C2=O)cc1,pEC50,MT4 [1],7.10
same,CC50,MT4 [2],> 100 µM
same,SI,MT4 [3],>1250
COc1ccc(NC(=S)OCCNC(=O)c2ccccc2C(=O)O)cc1,pEC50,MT4 [1],6.70
same,CC50,MT4 [2],> 100 µM
same,SI,MT4 [3],>500
